From ChEMBL document CHEMBL3272249, “Esters of N-tert-butylarterenol. Long-acting new bronchodilators with reduced cardiac effects” (J Med Chem, 1976)

How the values were obtained:
[1] = tested on: Canis familiaris; test: Bronchodilator activity in dog assessed as degree of inhibition of carbachol or histamine-induced bronchoconstriction at 590 to 1180 mg/kg, it relative to control; settings: dose mg/kg 590-1180; route endotracheal
[2] = tested on: Canis familiaris; test: Bronchodilator activity in dog assessed as time of inhibition of carbachol or histamine-induced bronchoconstriction at 590 to 1180 mg/kg, it relative to control; settings: dose mg/kg 590-1180; route endotracheal
[3] = tested on: Canis familiaris; test: Bronchodilator activity in dog assessed as degree of inhibition of carbachol or histamine-induced bronchoconstriction at 2000 to 2700 mg/kg, it relative to control; assay type: functional, Canis lupus familiaris; settings: dose mg/kg 2000-2700; route endotracheal
How it was run: (§1)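 Anesthetized dogs, trachea cannulated with a nonbreathing valve. Bronchoconstriction induced by iv carbachol (2–4 μg/kg) or histamine diphosphate (20–50 μg/kg) in separate animals, and airway pressure recorded by transducer. Drug stocks were made fresh in distilled water, diluted in saline and kept on ice. Read-out was percent inhibition of control constriction, averaged over at least three dogs per dose at the higher dose. Carbachol and histamine data were combined.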

[4] = tested on: Canis familiaris; test: Bronchodilator activity in dog assessed as degree of inhibition of carbachol or histamine-induced bronchoconstriction at 30 to 60 mg/kg, iv relative to control; assay type: functional, Canis lupus familiaris; settings: dose mg/kg 30-60
How it was run: as §1

[5] = tested on: Canis familiaris; test: Cardiotoxicity in spontaneously respiring dog assessed as time of increase in heart rate at 2000 to 2700 mg/kg, it relative to control; assay type: toxicity, organism-based, Canis lupus familiaris; parameters: dose 2000-2700 mg/kg, route endotracheal; settings: in vivo, inhaled_or_intranasal
How it was run: (§2)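 Anesthetized, spontaneously respiring dogs. Heart rate was taken from a lead II EKG, and blood pressure from the right femoral artery by transducer. The increase in heart rate (beats/min) was scored on a graded scale with more than 4 dogs per dose, and its duration was recorded. Drugs were dissolved fresh in distilled water, diluted in physiological saline and kept on ice.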

[6] = tested on: Canis familiaris; test: Bronchodilator activity in dog assessed as time of inhibition of carbachol or histamine-induced bronchoconstriction at 30 to 60 mg/kg, iv relative to control; assay type: functional, Canis lupus familiaris; settings: dose mg/kg 30-60
How it was run: (§3)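 Dog airway model: anesthetized, cannulated via a nonbreathing valve, with airway pressure changes recorded after iv carbachol (2–4 μg/kg) or histamine diphosphate (20–50 μg/kg) challenge, each agonist in different animals. Compounds were given iv, intraduodenally or intratracheally from fresh aqueous stocks diluted in saline. Duration (h) of inhibition of induced bronchoconstriction was followed, and the two agonist datasets were pooled.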

[7] = tested on: Canis familiaris; test: Cardiotoxicity in spontaneously respiring dog assessed as degree of increase in heart rate at 30 to 60 mg/kg, iv relative to control; assay type: toxicity, organism-based, Canis lupus familiaris; parameters: dose 30-60 mg/kg, route intravenous; settings: in vivo
How it was run: as §2

[8] = tested on: Canis familiaris; test: Bronchodilator activity in dog assessed as time of inhibition of carbachol or histamine-induced bronchoconstriction at 2000 to 2700 mg/kg, it relative to control; assay type: functional, Canis lupus familiaris; settings: dose mg/kg 2000-2700; route endotracheal
How it was run: as §3

[9] = tested on: Canis familiaris; test: Cardiotoxicity in spontaneously respiring dog assessed as degree of increase in heart rate at 2000 to 2700 mg/kg, it relative to control; assay type: toxicity, organism-based, Canis lupus familiaris; parameters: dose 2000-2700 mg/kg, route endotracheal; settings: in vivo, inhaled_or_intranasal
How it was run: as §2

[10] = tested on: Canis familiaris; test: Bronchodilator activity in dog assessed as time of inhibition of carbachol or histamine-induced bronchoconstriction at 5 mg/kg, iv relative to control; assay type: functional, Canis lupus familiaris
How it was run: (§4)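 Anesthetized dogs with an airway cannula and a nonbreathing valve. Bronchoconstriction was induced by iv carbachol (2–4 μg/kg) or histamine diphosphate (20–50 μg/kg) and read as change in airway pressure by transducer. Each compound was tested against both agonists in different dogs, and the results were combined and averaged. Effect is % inhibition of control constriction, with at least three dogs per dose. Drugs were dissolved fresh in distilled water, diluted in saline and kept on ice.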

[11] = tested on: Canis familiaris; test: Bronchodilator activity in dog assessed as time of inhibition of carbachol or histamine-induced bronchoconstriction at 50 mg/kg, id relative to control; assay type: functional, Canis lupus familiaris; settings: route intraduodenal
How it was run: as §4

[12] = tested on: Canis familiaris; test: Bronchodilator activity in dog assessed as degree of inhibition of carbachol or histamine-induced bronchoconstriction at 5 mg/kg, iv relative to control; assay type: functional; settings: Canis lupus familiaris
How it was run: as §1

[13] = tested on: Canis familiaris; test: Bronchodilator activity in dog assessed as degree of inhibition of carbachol or histamine-induced bronchoconstriction at 50 mg/kg, id relative to control; assay type: functional; settings: Canis lupus familiaris, route intraduodenal
How it was run: as §1

[14] = tested on: Canis familiaris; test: Bronchodilator activity in dog assessed as degree of inhibition of carbachol or histamine-induced bronchoconstriction at 25 to 100 mg/kg, iv relative to control; assay type: functional, Canis lupus familiaris; settings: dose mg/kg 25-100
How it was run: as §1

[15] = tested on: Canis familiaris; test: Cardiotoxicity in spontaneously respiring dog assessed as time of increase in heart rate at 25 to 100 mg/kg, iv relative to control; assay type: toxicity, organism-based, Canis lupus familiaris; parameters: dose 25-100 mg/kg, route intravenous; settings: in vivo
How it was run: as §2

[16] = tested on: Canis familiaris; test: Bronchodilator activity in dog assessed as degree of inhibition of carbachol or histamine-induced bronchoconstriction at 50 to 100 mg/kg, id relative to control; assay type: functional, Canis lupus familiaris; settings: dose mg/kg 50-100; route intraduodenal
How it was run: as §1

[17] = tested on: Canis familiaris; test: Bronchodilator activity in dog assessed as time of inhibition of carbachol or histamine-induced bronchoconstriction at 25 to 100 mg/kg, iv relative to control; assay type: functional, Canis lupus familiaris; settings: dose mg/kg 25-100
How it was run: as §3

[18] = tested on: Canis familiaris; test: Bronchodilator activity in dog assessed as time of inhibition of carbachol or histamine-induced bronchoconstriction at 50 to 100 mg/kg, id relative to control; assay type: functional, Canis lupus familiaris; settings: dose mg/kg 50-100; route intraduodenal
How it was run: as §4

[19] = tested on: Canis familiaris; test: Cardiotoxicity in spontaneously respiring dog assessed as degree of increase in heart rate at 25 to 100 mg/kg, iv relative to control; assay type: toxicity, organism-based, Canis lupus familiaris; parameters: dose 25-100 mg/kg, route intravenous; settings: in vivo
How it was run: as §2

[20] = tested on: Canis familiaris; test: Bronchodilator activity in dog assessed as time of inhibition of carbachol or histamine-induced bronchoconstriction at 200 mg/kg, iv relative to control; assay type: functional, Canis lupus familiaris
How it was run: as §3

[21] = tested on: Canis familiaris; test: Bronchodilator activity in dog assessed as degree of inhibition of carbachol or histamine-induced bronchoconstriction at 200 mg/kg, iv relative to control; assay type: functional; settings: Canis lupus familiaris
How it was run: as §1

[22] = tested on: Canis familiaris; test: Bronchodilator activity in dog assessed as degree of inhibition of carbachol or histamine-induced bronchoconstriction at 100 to 200 mg/kg, id relative to control; assay type: functional, Canis lupus familiaris; settings: dose mg/kg 100-200; route intraduodenal
How it was run: as §1

[23] = tested on: Canis familiaris; test: Bronchodilator activity in dog assessed as time of inhibition of carbachol or histamine-induced bronchoconstriction at 100 to 200 mg/kg, id relative to control; assay type: functional, Canis lupus familiaris; settings: dose mg/kg 100-200; route intraduodenal
How it was run: as §3

[24] = tested on: Canis familiaris; test: Bronchodilator activity in dog assessed as time of inhibition of carbachol or histamine-induced bronchoconstriction at 430 to 860 mg/kg, it relative to control; assay type: functional, Canis lupus familiaris; settings: dose mg/kg 430-860; route endotracheal
How it was run: as §4

[25] = tested on: Canis familiaris; test: Cardiotoxicity in spontaneously respiring dog assessed as time of increase in heart rate at 200 mg/kg, iv relative to control; assay type: toxicity, organism-based, Canis lupus familiaris; parameters: dose 200 mg/kg, route intravenous; settings: in vivo
How it was run: as §2

[26] = tested on: Canis familiaris; test: Cardiotoxicity in spontaneously respiring dog assessed as degree of increase in heart rate at 200 mg/kg, iv relative to control; assay type: toxicity, organism-based, Canis lupus familiaris; parameters: dose 200 mg/kg, route intravenous; settings: in vivo
How it was run: as §2

[27] = tested on: Canis familiaris; test: Bronchodilator activity in dog assessed as degree of inhibition of carbachol or histamine-induced bronchoconstriction at 430 to 860 mg/kg, it relative to control; assay type: functional, Canis lupus familiaris; settings: dose mg/kg 430-860; route endotracheal
How it was run: as §1

## CS(=O)(=O)O.Cc1cc(C)cc(C(=O)Oc2ccc([C@@H](O)CNC(C)(C)C)cc2OC(=O)c2cc(C)cc(C)c2)c1
[1]
  inhibition (INH): 20%
[2]
  Time: <3 h

## CC(C)(C)NC[C@H](O)c1ccc(OC(=O)c2ccccc2)c(OC(=O)c2ccccc2)c1.Cl
[3]
  inhibition (INH): >70%
[4]
  inhibition (INH): 45%
[5]
  Time: 1 h
[6]
  Time: <4 h
[7]
  Activity: 40%
[8]
  Time: 4 h
[9]
  Activity: 20%

## CC(C)(C)NC[C@H](O)c1ccc(OC(=O)C2(C)CC2)c(OC(=O)C2(C)CC2)c1.Cl
[10]
  Time: <1 h
[11]
  Time: 2 h
[12]
  inhibition in vivo at 5 mg/kg: 45%
[13]
  inhibition in vivo at 50 mg/kg: 45%

## COc1ccc(C(=O)Oc2ccc([C@@H](O)CNC(C)(C)C)cc2OC(=O)c2ccc(OC)cc2)cc1.Cl
[14]
  inhibition (INH): 20%
[15]
  Time: < 2 h
[16]
  inhibition (INH): 20%
[17]
  Time: 1 h
[18]
  Time: <3 h
[19]
  Activity: 20%

## CC(C)(C)CC(=O)Oc1ccc([C@@H](O)CNC(C)(C)C)cc1OC(=O)CC(C)(C)C.Cl
[20]
  Time: >4 h
[21]
  inhibition in vivo at 200 mg/kg: > 70%
[22]
  inhibition (INH): 45%
[23]
  Time: <5 h
[24]
  Time: <3 h
[25]
  Time: < 1 h
[26]
  Activity: 20%
[27]
  inhibition (INH): 20%
